Assay results as given in ChEMBL document CHEMBL1157144, “Novel 16-membered macrolides modified at C-12 and C-13 positions of midecamycin A1 and miokamycin. Part 1: Synthesis and evaluation of 12,13-carbamate and 12-arylalkylamino-13-hydroxy analogues” (2008).
In brackets after ≈: the same amount, converted by molar mass.

Legend:
Format in all cases: functional
Streptococcus pyogenes [1] = assay: Antibacterial activity against ermB-constitutive resistant Streptococcus pyogenes after 20 hrs by agar dilution method
How it was run: (§1)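 Agar dilution MIC. Streptococcal strains were pre-cultured on blood agar plates. A 5 µl portion of a cell suspension of about 10^6 CFU/ml was inoculated onto Sensitivity disk agar supplemented with 5% horse blood. Plates were incubated at 37 °C for 20 h, then MIC was read.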

Staphylococcus aureus [2] = assay: Antibacterial activity against standard Staphylococcus aureus after 20 hrs by agar dilution method
How it was run: (§2)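 Agar dilution MIC. The inoculum came from a seed culture in Sensitivity test broth. A 5 µl portion of a cell suspension of about 10^6 CFU/ml was inoculated onto Sensitivity disk agar supplemented with 5% horse blood. Plates were incubated at 37 °C for 20 h, then MIC was read.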

Streptococcus pneumoniae [3] = assay: Antibacterial activity against mefE efflux-resistant Streptococcus pneumoniae after 20 hrs by agar dilution method; how it was run: as §1
Haemophilus influenzae [4] = assay: Antibacterial activity against standard Haemophilus influenzae after 20 hrs by agar dilution method
How it was run: (§3)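 MIC by agar dilution. Strains grown on blood agar plates for seed culture. About 5 µl of a suspension of roughly 10^6 CFU/ml spotted onto Sensitivity disk agar with 5% horse blood. Plates incubated at 37 °C for 20 h, then MIC read.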

Staphylococcus aureus [5] = assay: Antibacterial activity against ermC-inducible resistant Staphylococcus aureus after 20 hrs by agar dilution method; how it was run: as §2
Haemophilus influenzae [6] = assay: Antibacterial activity against susceptible Haemophilus influenzae after 20 hrs by agar dilution method; how it was run: as §3
Moraxella catarrhalis = assay: Antibacterial activity against standard Moraxella catarrhalis after 20 hrs by agar dilution method; how it was run: as §3
Streptococcus pneumoniae [7] = assay: Antibacterial activity against ermB-constitutive resistant Streptococcus pneumoniae after 20 hrs by agar dilution method; how it was run: as §1
Staphylococcus aureus [8] = assay: Antibacterial activity against ermA-constitutive resistant Staphylococcus aureus after 20 hrs by agar dilution method; how it was run: as §2
Staphylococcus aureus [9] = assay: Antibacterial activity against susceptible Staphylococcus aureus after 20 hrs by agar dilution method; how it was run: as §2
Streptococcus pyogenes [10] = assay: Antibacterial activity against standard Streptococcus pyogenes after 20 hrs by agar dilution method; how it was run: as §3
Streptococcus pneumoniae [11] = assay: Antibacterial activity against ermB-inducible resistant Streptococcus pneumoniae after 20 hrs by agar dilution method; how it was run: as §1
Streptococcus pneumoniae [12] = assay: Antibacterial activity against susceptible Streptococcus pneumoniae after 20 hrs by agar dilution method; how it was run: as §3
Staphylococcus aureus [13] = assay: Antibacterial activity against ermB-inducible resistant Staphylococcus aureus after 20 hrs by agar dilution method; how it was run: as §2
Streptococcus pyogenes [14] = assay: Antibacterial activity against mefE efflux-resistant Streptococcus pyogenes after 20 hrs by agar dilution method; how it was run: as §1

CCC(=O)O[C@@H]1CC(=O)O[C@H](C)C[C@H](O)[C@H](N(C)CCCc2ccccc2)/C=C/[C@H](OC(C)=O)[C@H](C)C[C@H](CC=O)[C@H](O[C@@H]2O[C@H](C)[C@@H](O)[C@H](N(C)C)[C@H]2O)[C@H]1OC
MIC (Streptococcus pyogenes [1]): > 100 µg/mL
MIC (Staphylococcus aureus [2]): 0.39 µg/mL (≈ 0.475 µM)
MIC (Streptococcus pneumoniae [3]): 0.39 µg/mL (≈ 0.475 µM)
MIC (Haemophilus influenzae [4]): 0.39 µg/mL (≈ 0.475 µM)
MIC (Staphylococcus aureus [5]): 1.56 µg/mL (≈ 1.9 µM)
MIC (Haemophilus influenzae [6]): 3.13 µg/mL (≈ 3.81 µM)
MIC (Moraxella catarrhalis): 0.025 µg/mL (≈ 0.0305 µM)
MIC (Streptococcus pneumoniae [7]): > 100 µg/mL
MIC (Staphylococcus aureus [8]): > 100 µg/mL
MIC (Staphylococcus aureus [9]): 0.78 µg/mL (≈ 0.95 µM)
MIC (Streptococcus pyogenes [10]): 0.39 µg/mL (≈ 0.475 µM)
MIC (Streptococcus pneumoniae [11]): > 100 µg/mL
MIC (Streptococcus pneumoniae [12]): 0.2 µg/mL (≈ 0.244 µM)
MIC (Staphylococcus aureus [13]): 1.56 µg/mL (≈ 1.9 µM)
MIC (Streptococcus pyogenes [14]): 0.78 µg/mL (≈ 0.95 µM)

CCC(=O)O[C@@H]1CC(=O)O[C@H](C)C[C@H](O)[C@H](N(C)CCCc2cccc3ccccc23)/C=C/[C@H](OC(C)=O)[C@H](C)C[C@H](CC=O)[C@H](O[C@@H]2O[C@H](C)[C@@H](O)[C@H](N(C)C)[C@H]2O)[C@H]1OC
MIC (Streptococcus pyogenes [1]): > 100 µg/mL
MIC (Staphylococcus aureus [2]): 0.39 µg/mL (≈ 0.448 µM)
MIC (Streptococcus pneumoniae [3]): 0.1 µg/mL (≈ 0.115 µM)
MIC (Haemophilus influenzae [4]): 0.78 µg/mL (≈ 0.895 µM)
MIC (Staphylococcus aureus [5]): 0.78 µg/mL (≈ 0.895 µM)
MIC (Haemophilus influenzae [6]): 3.13 µg/mL (≈ 3.59 µM)
MIC (Moraxella catarrhalis): 0.025 µg/mL (≈ 0.0287 µM)
MIC (Streptococcus pneumoniae [7]): > 100 µg/mL
MIC (Staphylococcus aureus [8]): > 100 µg/mL
MIC (Staphylococcus aureus [9]): 0.78 µg/mL (≈ 0.895 µM)
MIC (Streptococcus pyogenes [10]): 0.1 µg/mL (≈ 0.115 µM)
MIC (Streptococcus pneumoniae [11]): 100 µg/mL (≈ 115 µM)
MIC (Streptococcus pneumoniae [12]): 0.025 µg/mL (≈ 0.0287 µM)
MIC (Staphylococcus aureus [13]): 0.78 µg/mL (≈ 0.895 µM)
MIC (Streptococcus pyogenes [14]): 0.39 µg/mL (≈ 0.448 µM)

CCC(=O)O[C@@H]1CC(=O)O[C@H](C)C[C@H](O)[C@H](N(C)CCCc2cnc3ccccc3c2)/C=C/[C@H](OC(C)=O)[C@H](C)C[C@H](CC=O)[C@H](O[C@@H]2O[C@H](C)[C@@H](O)[C@H](N(C)C)[C@H]2O)[C@H]1OC
MIC (Streptococcus pyogenes [1]): > 100 µg/mL
MIC (Staphylococcus aureus [2]): 1.56 µg/mL (≈ 1.79 µM)
MIC (Streptococcus pneumoniae [3]): 0.39 µg/mL (≈ 0.447 µM)
MIC (Haemophilus influenzae [4]): 1.56 µg/mL (≈ 1.79 µM)
MIC (Staphylococcus aureus [5]): 1.56 µg/mL (≈ 1.79 µM)
MIC (Haemophilus influenzae [6]): 6.25 µg/mL (≈ 7.17 µM)
MIC (Moraxella catarrhalis): 0.2 µg/mL (≈ 0.229 µM)
MIC (Streptococcus pneumoniae [7]): > 100 µg/mL
MIC (Staphylococcus aureus [8]): > 100 µg/mL
MIC (Staphylococcus aureus [9]): 1.56 µg/mL (≈ 1.79 µM)
MIC (Streptococcus pyogenes [10]): 0.78 µg/mL (≈ 0.894 µM)
MIC (Streptococcus pneumoniae [11]): > 100 µg/mL
MIC (Streptococcus pneumoniae [12]): 0.2 µg/mL (≈ 0.229 µM)
MIC (Staphylococcus aureus [13]): 1.56 µg/mL (≈ 1.79 µM)
MIC (Streptococcus pyogenes [14]): 3.13 µg/mL (≈ 3.59 µM)

CCC(=O)O[C@@H]1CC(=O)O[C@H](C)C/C=C/C=C/[C@H](OC(C)=O)[C@H](C)C[C@H](CC=O)[C@H](O[C@@H]2O[C@H](C)[C@@H](O[C@H]3C[C@@](C)(OC(C)=O)[C@@H](OC(=O)CC)[C@H](C)O3)[C@H](N(C)C)[C@H]2O)[C@H]1OC [MIOCAMYCIN]
MIC (Streptococcus pyogenes [1]): > 100 µg/mL
MIC (Staphylococcus aureus [2]): 0.2 µg/mL (≈ 0.223 µM)
MIC (Streptococcus pneumoniae [3]): 0.2 µg/mL (≈ 0.223 µM)
MIC (Haemophilus influenzae [4]): 3.13 µg/mL (≈ 3.49 µM)
MIC (Staphylococcus aureus [5]): 0.78 µg/mL (≈ 0.869 µM)
MIC (Haemophilus influenzae [6]): 25 µg/mL (≈ 27.8 µM)
MIC (Moraxella catarrhalis): 0.78 µg/mL (≈ 0.869 µM)
MIC (Streptococcus pneumoniae [7]): > 100 µg/mL
MIC (Staphylococcus aureus [8]): > 100 µg/mL
MIC (Staphylococcus aureus [9]): 0.78 µg/mL (≈ 0.869 µM)
MIC (Streptococcus pyogenes [10]): 0.1 µg/mL (≈ 0.111 µM)
MIC (Streptococcus pneumoniae [11]): 6.25 µg/mL (≈ 6.96 µM)
MIC (Streptococcus pneumoniae [12]): 0.1 µg/mL (≈ 0.111 µM)
MIC (Staphylococcus aureus [13]): 1.56 µg/mL (≈ 1.74 µM)
MIC (Streptococcus pyogenes [14]): 0.2 µg/mL (≈ 0.223 µM)
